Screening results: PubChem BioAssay, several laboratories
VIM-2 inh: blocks Pseudomonas aeruginosa VIM-2 metallo-beta-lactamase; purified VIM-2, nitrocefin hydrolysis, epi-absorbance fluorescence; inhibition, % at 5.6 µM; 290,000 compounds, 0.89% hits;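 active means inhibition above the mean of all tested compounds plus 3 SD, cutoff set per screening run, cut at about 7.5% in these data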;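 further: red hydrolysis product quenches plate fluorescence so inhibitors raise well fluorescence; 0% = enzyme with DMSO and 100% = DMSO without enzyme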
TMEM16A act: activates or potentiates the mouse TMEM16A chloride channel; AID 623877; HEK293 TMEM16A/YFP-H148Q/I152L, iodide quench fluorescence; active compounds read low; B-score at 10 µM; 340,000 compounds, 0.3% hits; Q8BHY3;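 active means fluorescence-ratio B-score plate-corrected deviation score at least 3 library SD below zero, with starting fluorescence score within 5 deviations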;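 further: channel opened by trigger with iodide after compound preincubation; score built on the fluorescence ratio of max minus min over baseline; more negative score means more quench and so TMEM16A activation or potentiation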
Target sequence (Q8BHY3 whole entry, looked up): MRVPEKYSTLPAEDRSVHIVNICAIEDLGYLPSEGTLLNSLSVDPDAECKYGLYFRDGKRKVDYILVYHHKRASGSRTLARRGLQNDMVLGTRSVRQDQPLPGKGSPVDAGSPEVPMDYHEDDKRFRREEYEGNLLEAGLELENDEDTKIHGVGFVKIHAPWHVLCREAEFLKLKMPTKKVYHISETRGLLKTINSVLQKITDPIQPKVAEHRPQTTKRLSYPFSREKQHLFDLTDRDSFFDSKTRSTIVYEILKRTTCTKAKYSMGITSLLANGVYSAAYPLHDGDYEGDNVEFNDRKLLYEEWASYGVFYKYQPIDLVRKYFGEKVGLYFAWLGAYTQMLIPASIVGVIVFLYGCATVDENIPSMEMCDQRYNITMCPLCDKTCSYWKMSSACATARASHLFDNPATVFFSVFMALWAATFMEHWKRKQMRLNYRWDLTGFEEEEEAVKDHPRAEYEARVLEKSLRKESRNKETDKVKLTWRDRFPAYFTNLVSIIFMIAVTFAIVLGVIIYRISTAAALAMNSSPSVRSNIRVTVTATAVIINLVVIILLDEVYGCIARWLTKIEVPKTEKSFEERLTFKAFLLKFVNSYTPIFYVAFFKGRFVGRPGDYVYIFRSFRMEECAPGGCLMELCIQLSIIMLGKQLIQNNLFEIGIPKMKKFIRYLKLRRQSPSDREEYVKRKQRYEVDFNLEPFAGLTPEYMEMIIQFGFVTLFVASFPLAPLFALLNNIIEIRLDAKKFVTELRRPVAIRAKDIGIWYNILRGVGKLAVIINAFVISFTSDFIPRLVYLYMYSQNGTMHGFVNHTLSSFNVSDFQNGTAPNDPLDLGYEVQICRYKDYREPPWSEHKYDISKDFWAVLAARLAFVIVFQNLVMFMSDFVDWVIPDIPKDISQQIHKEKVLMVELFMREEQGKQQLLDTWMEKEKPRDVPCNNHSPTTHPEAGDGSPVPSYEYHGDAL
CHT block: inhibitors of human choline transporter CHT. CHT-expressing cells, membrane potential dye, choline response; active compounds read low. 310,000 compounds, 0.86% hits. Q9GZV3. AID 488975. B-score at 10 µM;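 active means B-score over 3 SD under the library average, and starting fluorescence ratio not unusually high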;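 further: choline stimulus applied at its EC90 after an EC20 pre-addition; B-score computed on integrated fluorescence ratio after choline addition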
IMP-1 inh: blocks Pseudomonas aeruginosa IMP-1 metallo-beta-lactamase. purified IMP-1, nitrocefin hydrolysis, epi-absorbance fluorescence. inhibition, % at 5.6 µM. 290,000 compounds, 0.45% hits. AID 1556;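 active means inhibition above the mean plus 3 SD of all compounds in the same screening run, cut at about 4.5% in these data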;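 further: 0% = IMP-1 with DMSO and 100% = DMSO wells lacking enzyme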
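Assay system: purified recombinant IMP-1 beta-lactamase. Input: IMP-1 0.2 nM before substrate addition. Buffer or medium: Zinc- and detergent-supplemented HEPES buffer, pH 7.1. Schedule: 25 °C, 15 min preincubation, 25 min reaction. Signal: Epi-absorbance fluorescence, 480 nm excitation, 530 nm emission. Evaluation: percent inhibition from optical density relative to buffer-blank wells.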
TMEM16A inh: mouse TMEM16A channel inhibition, primary screen; Q8BHY3; HEK293 TMEM16A/YFP iodide influx fluorescence, ionomycin; normalized B-score (activity score, 25-100; higher = stronger inhibition) at 10 µM; 310,000 compounds, 1.2% hits; AID 588511;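 active means ratio plate-corrected score three or more library SD toward inhibition, starting fluorescence score within five deviations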;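 further: score derived from kinetic fluorescence span divided by baseline fluorescence per well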
CHT allo act: allosteric activators of human choline transporter CHT. CHT-expressing cells, membrane potential dye, choline EC20; active compounds read high; LV-AA mutant CHT in HEK293 cells. B-score at 10 µM. 310,000 compounds, 0.49% hits. AID 488977;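 active means initial fluorescence not abnormally high and integrated response B-score, plate-corrected, over 3 SD above library mean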
CHT activ conf: human CHT activation, confirmatory screen; shares compounds with CHT allo act; CHT-expressing cells, membrane potential dye fluorescence (FDSS); % of choline EC20–EC90 response window; HEK293 expressing CHT LV-AA mutant; choline added at its EC20; activation, % at 10 µM; 2,500 compounds, 91% hits; AID 504833;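 active means primary screen active, with duplicate mean activation above negative control mean plus 3 SD, cut at about 11% in these data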
HEK293 MP dye: counter-screen for CHT activators: effect in parental HEK293 cells; shares compounds with CHT allo act; membrane potential dye fluorescence (FDSS); measured after EC20 choline addition; ratio readout change at 10 µM, hits read low; 2,500 compounds, 62% hits; AID 623908;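 active means duplicate-averaged ratio beyond 3 SD from buffer wells, up or down, though filed actives are nearly all decreases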
Starred values were filed as active, the others as inactive; i = inactive; x = no result given. Rows were chosen to be rich in hits. Some 3.4% of all compounds tested hit in one or more screens of this group.

SMILES	VIM-2 inh	TMEM16A act	CHT block	IMP-1 inh	TMEM16A inh	CHT allo act	CHT activ conf	HEK293 MP dye
CCOC(=O)C1(CC2CCCCO2)CCN(Cc2c(C)cc(C)cc2-n2cccn2)CC1 (configuration not stated)	-1.9	i	i	-0.1	i	i	x	x
CNC(=O)/C(C#N)=C/c1c(N2CCN(C)CC2)nc2c(C)cccn2c1=O	5.2	i	i	1.2	i	i	57.9*	-56.1*
O=C(CCSCc1ccccc1Cl)NCc1ccco1	-2.9	i	i	-2.7	i	i	x	x
Cc1cc(/C=N\NC(=O)CC(=O)NC2CCCCC2)c(C)n1-c1cccc(Cl)c1Cl	-1.2	i	i	-0.6	i	12.3*	22.6*	i
FC(F)(F)COc1nc(OCC(F)(F)F)nc(N2CCN(c3ccccc3)CC2)n1	-5.9	x	i	-1.9	i	7.13*	31.3*	i
Cc1cc(C)c(-n2c(O)c(C=NCCN3CCOCC3)c(=O)[nH]c2=O)c(C)c1	-1.9	i	i	-3.5	i	9.84*	16.5*	i
COc1ccc(OC)c(NC(=O)c2cccc(NC(=O)c3ccccc3C(=O)O)c2)c1	-2.3	i	i	-1.8	i	i	x	x
COC1=C(Nc2ccccc2)C(=O)c2ccccc2C1=O	10.4*	i	i	3.3	i	i	34.7*	-57.5*
COc1cccc(N2CCN(c3ccc4nnc(CCC(=O)Nc5ncccc5C)n4n3)CC2)c1	-0.8	i	i	-4.5	i	i	x	x
COc1cc(OC)cc(C(=O)OCC(=O)N(C)c2ccccc2)c1	-2.3	i	i	-0.7	i	i	x	x
Cc1nc2cc(NC(=O)N3CCCC3)ccc2n1C	-5.5	i	i	-0.6	i	6.55*	26.4*	-39*
CCCN(CCC)C(=O)c1cn(CC)c2ccc(S(=O)(=O)N3CCCCC3)cc2c1=O	0.1	i	i	-0.8	i	i	x	x
Cc1ccc2[nH]c3c(N4CCN(Cc5ccc6c(c5)OCO6)CC4)ncnc3c2c1	0.8	x	x	3.4	x	x	x	x
CC[n+]1c(/C=C(/C)SC)sc2ccccc21	0.2	i	i	-3.9	i	6.85*	59.1*	-23.5*
O=C(Nc1ccc(OC(F)(F)F)cc1)NC1CCC(Oc2ccc(C(=O)O)cc2)CC1 (configuration not stated)	x	i	x	x	x	x	x	x
CCn1c(/C=C/Nc2ccccc2)[n+](CC)c2cc(Cl)c(Cl)cc21	-4.3	i	i	-3.0	i	6.96*	32.8*	-36.9*
Cc1ccc2[nH]c3c(c2c1)CN(C(C)C)CC3	0.2	i	i	-2.1	i	i	x	x
c1cc2c3c(cccc3c1)C(N1CCOCC1)=N2	2.8	i	i	-0.3	i	8.55*	56.2*	-67.7*
Cc1cc[n+](CC(=O)c2ccccc2)c2ccccc12	-1.2	i	i	-1.3	i	6.58*	34.4*	-35.8*
Cn1c(N)c(C(=O)COC(=O)Cc2cccc(C(F)(F)F)c2)c(=O)n(C)c1=O	x	i	x	x	x	x	x	x
Cc1c(C(=O)N(C)Cc2nc3ccccc3c(=O)[nH]2)oc2ccccc12	x	i	x	x	x	x	x	x
CCOC(=O)c1c(CSCc2ccccc2)oc2ccc(O)c(CN(C)C)c12	1.3	i	i	-1.5	i	10.5*	24.6*	i
O=C(O)c1ccc(CN2C(=O)c3cccc4c([N+](=O)[O-])ccc(c34)C2=O)cc1	1.9	i	x	-1.4	x	x	x	x
Cc1nnc(NC(=O)c2ccc(S(=O)(=O)N3CC(C)CC(C)C3)cc2)o1 (configuration not stated)	-6.2	i	i	-3.7	i	i	x	x
COc1ccc(CCN=C(N)Nc2nc(C)cc(C)n2)cc1	0.0	i	i	-1.2	i	6.52*	50.3*	-40.7*
